ChEMBL document CHEMBL1129971, “Cyclic HIV-1 protease inhibitors derived from mannitol: synthesis, inhibitory potencies, and computational predictions of binding affinities” (J Med Chem, 1997)

How the values were obtained:
[1] = target: Human immunodeficiency virus type 1 protease (Human immunodeficiency virus 1) (UniProt Q72874); details: 10 uM
[2] = target: T1, Human immunodeficiency virus type 1 protease (Human immunodeficiency virus 1, UniProt Q72874); assay: Inhibition concentration against HIV-1 protease
In short: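 Purified HIV-1 protease (30 nM) added after 5 min preincubation of 60.8 µM chromophoric HIV substrate III with inhibitor (DMSO, final below 2.5%). Buffer: 50 mM each glycine, sodium acetate, MES and Tris-HCl, 1.0 M NaCl, 1 mM EDTA, 1 mM DTT, pH 5.5, 37 °C. Cleavage rate from absorbance change at 300 nm. IC50 from activity versus log inhibitor concentration.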

[3] = target: T1, Human immunodeficiency virus type 1 protease; assay: Binding affinity against HIV-1 protease
In short: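 Ki from the activity of 20 nM HIV-1 protease across a matrix of substrate (HIV substrate III at 10, 20, 50 and 100 µM) and at least three inhibitor levels: roughly the estimated Ki and 2–4 times it. Tight-binding rate equation fitted by nonlinear regression. Buffer and read-out as in the spectrophotometric cleavage assay.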

O=C1N(Cc2ccccc2)[C@H](COc2ccccc2)[C@@H](O)[C@H](O)[C@@H](COc2ccccc2)N1Cc1ccccc1
inhibition [1]: 0%

COC(=O)c1ccc(CN2C(=O)N(Cc3ccc(C(=O)OC)cc3)[C@H](COc3ccccc3)[C@H](O)[C@@H](O)[C@H]2COc2ccccc2)cc1
IC50 [2]: 8000 nM

O=C1N(Cc2ccccc2)[C@H](CCc2ccccc2)[C@H](O)[C@@H](O)[C@@H](CCc2ccccc2)N1Cc1ccccc1
Ki [3]: 214 nM
IC50 [2]: 4000 nM

O=C1N(Cc2ccc(CO)cc2)[C@H](COc2ccccc2)[C@H](O)[C@@H](O)[C@@H](COc2ccccc2)N1Cc1ccc(CO)cc1
Ki [3]: 0.23 nM
IC50 [2]: 10 nM

O=C1N(Cc2ccccc2)[C@@H](COc2ccccc2)[C@@H](O)[C@H](O)[C@H](COc2ccccc2)N1Cc1ccccc1
inhibition [1]: 15%

O=C1N(Cc2ccccc2)[C@@H](COc2ccccc2)[C@H](O)[C@@H](O)[C@H](COc2ccccc2)N1Cc1ccccc1
inhibition [1]: 10%

O=C1N(Cc2ccccc2)[C@H](COc2ccccc2)[C@H](O)[C@@H](O)[C@@H](COc2ccccc2)N1Cc1ccccc1
IC50 [2]: 80 nM

O=C1N(Cc2ccc(CO)cc2)[C@H](Cc2ccccc2)[C@H](O)[C@@H](O)[C@@H](Cc2ccccc2)N1Cc1ccc(CO)cc1 [DMP-323]
IC50 [2]: 15 nM

O=C1N(Cc2ccccc2)[C@H](CCCc2ccccc2)[C@H](O)[C@@H](O)[C@@H](CCCc2ccccc2)N1Cc1ccccc1
Ki [3]: 570 nM
IC50 [2]: 10000 nM

O=S1(=O)N(Cc2ccccc2)[C@H](COc2ccccc2)[C@H](O)[C@@H](O)[C@@H](COc2ccccc2)N1Cc1ccccc1
IC50 [2]: 200 nM

O=S1(=O)N(Cc2ccccc2)[C@H](CCc2ccccc2)[C@H](O)[C@@H](O)[C@@H](CCc2ccccc2)N1Cc1ccccc1
Ki [3]: 14.7 nM
IC50 [2]: 200 nM
